Experimental data: paper PMC6591795 (ChemistryOpen, 2019)
Read-outs that look alike come from different tables or passages of the source.

What was measured:
GTB [1] = molecular target: T1, GTB (Homo sapiens, UniProt P16442, G235S/G268A/L266M/R176G); assay: methyl TROSY CSP titration, TITAN lineshape analysis; format: binding; settings: for Kd: K D
T1 sequence (P16442 64-354 R176G/G235S/L266M/G268A limits assumed): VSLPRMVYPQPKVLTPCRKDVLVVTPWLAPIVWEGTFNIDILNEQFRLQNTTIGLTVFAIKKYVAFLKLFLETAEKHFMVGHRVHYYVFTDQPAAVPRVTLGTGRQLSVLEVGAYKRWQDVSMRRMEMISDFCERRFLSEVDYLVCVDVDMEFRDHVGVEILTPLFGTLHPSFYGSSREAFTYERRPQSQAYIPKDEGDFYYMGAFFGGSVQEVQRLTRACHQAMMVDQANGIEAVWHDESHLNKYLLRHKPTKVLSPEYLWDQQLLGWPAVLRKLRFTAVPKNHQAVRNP
Outline: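 Enzyme expressed in D₂O-based M9 minimal medium with ¹³C-methyl precursors, IPTG-induced, and purified by cation-exchange and UDP-affinity chromatography. Ligand titrated at constant protein concentration, with a 2D [¹³C,¹H] HMQC at each point. Kd and koff from a global multi-peak TITAN two-state fit; apo parameters fixed from the ligand-free spectrum; 200-run bootstrap residual resampling.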

GTB [2] = molecular target: T1, GTB; settings: read-out: KD from ITC; UDP binding to GTB:H-Dis; cited from earlier work
[3] = GTB in presence of saturating B-Tris
[4] = GTB in presence of saturating H-Dis
[5] = GTB in presence of saturating H-Tris I
[6] = GTB in presence of saturating H-Tris II
[7] = GTB in presence of saturating H-Tris III
[8] = GTB in presence of saturating H-Tris IV
[9] = GTB in presence of saturating H-Tris V
[10] = GTB in presence of saturating H-Tris VI
[11] = apo GTB, donor-type ligands, Mg2+, 298 K

**Q.** With `O=c1ccn([C@@H]2O[C@H](COP(=O)(O)OP(=O)(O)O)[C@@H](O)[C@H]2O)c(=O)[nH]1` [UDP, uridine diphosphate] as the compound, how does the koff (GTB [1]; [3]) read?
**A.** The koff was 18 ± 1 s⁻¹.

**Q.** What about the kon (GTB [1]; [3]) of the same compound?
**A.** The kon was 28000 M⁻¹ s⁻¹.

**Q.** What about the koff (GTB [1]; [4]) of the same compound?
**A.** The koff was 2.6 ± 0.3 s⁻¹.

**Q.** What about the kon (GTB [1]; [4]) of the same compound?
**A.** The kon was 25000 M⁻¹ s⁻¹.

**Q.** What about the off-rate constant koff (GTB [1]; GTB in presence of saturating H-Dis, from titration analysis (Table 3)) of the same compound?
**A.** Its off-rate constant koff is 2.6 Hz.

**Q.** What about the koff (GTB [1]; [5]) of the same compound?
**A.** The koff was 2.2 ± 0.2 s⁻¹.

**Q.** And the kon (GTB [1]; [5])?
**A.** Its kon is 58000 M⁻¹ s⁻¹.

**Q.** What about the koff (GTB [1]; [6]) of the same compound?
**A.** The koff was 1.7 ± 0.3 s⁻¹.

**Q.** And the kon (GTB [1]; [6])?
**A.** The kon was 280000 M⁻¹ s⁻¹.

**Q.** What about the koff (GTB [1]; [7]) of the same compound?
**A.** The koff was 3.6 ± 0.5 s⁻¹.

**Q.** And the kon (GTB [1]; [7])?
**A.** Its kon is 120000 M⁻¹ s⁻¹.

**Q.** And the koff (GTB [1]; [8])?
**A.** The koff was 12 ± 1 s⁻¹.

**Q.** What about the kon (GTB [1]; [8]) of the same compound?
**A.** The kon was 190000 M⁻¹ s⁻¹.

**Q.** And the koff (GTB [1]; [9])?
**A.** The koff was 3.4 ± 0.3 s⁻¹.

**Q.** What about the kon (GTB [1]; [9]) of the same compound?
**A.** The kon was 120000 M⁻¹ s⁻¹.

**Q.** And the koff (GTB [1]; [10])?
**A.** The koff was 2.2 ± 0.2 s⁻¹.

**Q.** And the kon (GTB [1]; [10])?
**A.** Its kon is 69000 M⁻¹ s⁻¹.

**Q.** And the “kon multiplied by the UDP concentration (comparable to kAB)” value (GTB [1]; GTB saturated with H-Dis, kon=2.5×10^4 M^−1s^−1 times 250 μM UDP)?
**A.** The value was “ca. 6.3 Hz”.

**Q.** What about the Kd (GTB [1]; [3]) of the same compound?
**A.** Its Kd is 660 ± 10 µM.

**Q.** What about the Kd (GTB [1]; [4]) of the same compound?
**A.** The Kd was 103 ± 2 µM.

**Q.** What about the Kd (GTB [1]; [5]) of the same compound?
**A.** Its Kd is 38 ± 1 µM.

**Q.** And the Kd (GTB [1]; [6])?
**A.** The Kd was 6 ± 1 µM.

**Q.** And the Kd (GTB [1]; [7])?
**A.** Its Kd is 29 ± 1 µM.

**Q.** And the Kd (GTB [1]; [8])?
**A.** The Kd was 65 ± 2 µM.

**Q.** What about the Kd (GTB [1]; [9]) of the same compound?
**A.** Its Kd is 31 ± 1 µM.

**Q.** What about the Kd (GTB [1]; [10]) of the same compound?
**A.** Its Kd is 32 ± 1 µM.

**Q.** What about the Kd (GTB [1]; [11]) of the same compound?
**A.** Its Kd is 161 ± 3 µM.

**Q.** What about the koff (GTB [1]; [11]) of the same compound?
**A.** Its koff is 243 ± 7 s⁻¹.

**Q.** What about the kon (GTB [1]; [11]) of the same compound?
**A.** The kon was 1.5e+06 M⁻¹ s⁻¹.

**Q.** And the Kd (GTB [2])?
**A.** Its Kd is 27 µM.
